Experimental data reported in PMC4254268 (Cellular signalling, 2014).

Experiments:
α-SMA in NRK-52E cells [1] = experiment: α-SMA protein expression by Western blot; assay type: cell-based, rat; conditions: 100 μM MGA 48 h
Summary of the method: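 After 24 h serum starvation, cells received 100 uM MGA ± test agents for 48 h. Triton lysates were run on 10% SDS-PAGE and transferred to PVDF. Blots were probed overnight at 4°C with mouse anti-α-SMA (1:5000), then anti-mouse HRP (1:3000) and chemiluminescence. Membranes were stripped and re-probed for EFα1 (1:3000) as loading control. Densitometry; 3-4 cell passages.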

α-SMA in NRK-52E cells [2] = experiment: α-SMA immunofluorescent staining; assay type: cell-based, rat; conditions: 100 μM MGA 72 h, Ang-(1-7) 100 nM + DAL 10 μM
Summary of the method: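 NRK-52E cells were grown 2 days on chamber slides in 5% FBS medium, then serum-free for 24 h. They were treated 72 h with 100 μM MGA ± test agents and fixed in 2% paraformaldehyde for 15 min. After 0.2% Triton permeabilisation and 3% BSA block, cells were stained overnight at 4°C with mouse anti-α-SMA (1:200), then Alexa Fluor 568 anti-mouse (1:400); nuclei with DAPI. Representative of 3 passages.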

Ang- = assay type: in vitro ADME, rat; conditions: n=3
Summary of the method: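 NRK-52E cells grown to confluence are serum-starved 24 h, then kept 48 h in serum-free or 100 uM glycated albumin (MGA) medium. They are harvested, frozen at −80°C and homogenized in 10 mM HEPES, 125 mM NaCl, 10 μM ZnCl2, pH 7.4, then spun at 100,000g. 125I-Ang-(1-7) (0.5 nM) is incubated with 2 μg supernatant protein for 30 min at 37°C and stopped with ice-cold 1.0% phosphoric acid. Products are separated by isocratic reverse-phase HPLC with flow-through γ detection, identified against 125I standards, and reported as fmol/mg/min (Bradford protein).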

NRK-52E cells [3] = experiment: Cell area in immunofluorescent images; assay type: cell-based, rat; conditions: MGA 48 hours
Summary of the method: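 NRK-52E cells were serum-starved for 24 h, then exposed to MGA for 48 h. Immunofluorescent images were taken. Fields were chosen at random and every cell in each field was measured. Cell area was expressed as % of control cell area.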

[4] = tested on: TGF-β release from NRK-52E cells; experiment: TGF-β release into cell media by ELISA; assay type: cell-based, rat; conditions: MGA 48 h
Summary of the method: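 Cells were seeded in 12-well plates, kept serum-free for 24 h, then treated with MGA ± test agents; serum-free cells served as controls. Media were collected on ice and TGF-β measured by ELISA (sensitivity 15 pg/ml). Release was expressed as ng/ml.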

NRK-52E cells [5] = experiment: Intracellular angiotensin peptide content by RIA; assay type: cell-based, rat
Summary of the method: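 Cells were serum-free for 24 h, then given 100 uM MGA for 48 h; pellets were snap-frozen. Pellets were boiled 15 min in water, sonicated, acidified to 0.2% TFA and spun at 20,000g for 20 min at 4°C. Peptides were extracted on C18 (eluted in 80% methanol/0.2% TFA) and blanks subtracted. Ang I, Ang II and Ang-(1-7) were measured by separate RIAs; the Ang-(1-7) RIA also detects Ang-(2-7). Paired t-test versus control.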

NRK-52E cells [6] = experiment: Cellular hypertrophy by 3H-leucine incorporation; assay type: cell-based, rat; conditions: 100 μM MGA 48 h
Summary of the method: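 Confluent NRK-52E cells were serum-starved for 24 h, then kept 48 h in serum-free medium ± 100 μM MGA and test agents. Cells were pulsed with 0.5 μCi 3H-leucine for the last 24 h at 37°C, washed in PBS and fixed 15 min in ice-cold 10% TCA. After 5% TCA washes, protein was dissolved in 0.05 N NaOH/0.1% SDS at 37°C and counted by scintillation. Triplicate wells; % of control per well; 5 cell passages.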

ERK1/2 in NRK-52E cells [7] = experiment: MGA-induced ERK1/2 phosphorylation by Western blot; assay type: cell-based, rat; conditions: MGA 48 hours, immunoblot densitometry, n=3
Summary of the method: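 Cells were serum-starved for 24 h, then treated with 100 uM MGA for 48 h. Lysis was in Triton buffer, pH 7.4, with NaVO4, PMSF and leupeptin. 10-50 μg protein was run on 10% SDS-PAGE and transferred to PVDF. Blots were probed overnight at 4°C with anti-phospho-ERK1/2 (1:2000), then stripped and re-probed for total ERK1/2 (1:3000). Detection was HRP chemiluminescence, with densitometry. 3 cell passages.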

ERK1/2 in NRK-52E cells [8] = experiment: TGF-β-induced ERK1/2 phosphorylation by Western blot; assay type: cell-based, rat; conditions: TGF-β 5 ng/ml, 15 min incubation, n=3
Summary of the method: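 Rat kidney proximal epithelial NRK-52E cells in DMEM/F12 with 5% FBS are serum-starved 24 h, then exposed to TGF-β (5 ng/ml) for 15 min. Lysis is in Triton buffer (100 mM NaCl, 50 mM NaF, 5 mM EDTA, 1% Triton X-100, 50 mM Tris-HCl pH 7.4, plus NaVO4, PMSF, leupeptin), followed by sonication and a 10,000 g spin. 10-50 μg protein is run on 10% SDS-PAGE and blotted to PVDF. Phospho-ERK1/2 is detected by HRP chemiluminescence, then the membrane is stripped and reprobed for total ERK1/2. Bands are quantified by densitometry.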

## D-Ala^7-Ang-(1-7) [DAL, reference compound]
α-SMA in NRK-52E cells [1]; Ang-(1-7) 100 nM + DAL 10 μM
  Effect of DAL on the inhibition of MGA-induced α-SMA expression by Ang-(1-7): blocked
α-SMA in NRK-52E cells [2]
  Effect of DAL on the inhibition of MGA-induced MT by Ang-(1-7) (α-SMA staining): appeared to be reversed

## CC[C@H](C)[C@H](NC(=O)[C@H](Cc1ccc(O)cc1)NC(=O)[C@@H](NC(=O)[C@H](CCCNC(=N)N)NC(=O)[C@@H](N)CC(=O)O)C(C)C)C(=O)N[C@@H](Cc1c[nH]cn1)C(=O)N1CCC[C@H]1C(=O)O [Ang-(1-7), Angiotensin-(1-7)]
Ang-; supernatant of MGA-treated NRK-52E cells
  Metabolism of Ang-(1-7) to Ang-(1-4), MGA cells (abstract): 175 ± 9 fmol/min/mg protein
Ang-; supernatant of control NRK-52E cells
  Metabolism of Ang-(1-7) to Ang-(1-4), control cells (abstract): 115 ± 11 fmol/min/mg protein

## MGA: AGE product: BSA incubated with 500 μM methylglyoxal for 24 hours
NRK-52E cells [3]
  Fold increase of cell area, MGA alone: approximately 4 fold
NRK-52E cells [3]; mean ± SEM n=3
  Cell area, MGA alone: 467 ± 70 % of control
α-SMA in NRK-52E cells [1]; vs control cells
  Fold induction of α-SMA protein expression, MGA alone: 3 fold
[4]; ELISA of media, control 0.4 ± 0.1, n=6
  TGF-β release, MGA alone: 1.16 ± 0.1 ng/mL
[4]; vs control
  Fold increase of TGF-β release, MGA alone: approximately 3 fold
NRK-52E cells [5]; 100 uM MGA 48 h, RIA, mean ± SEM, n=3, control cells 396 ± 59
  Intracellular Ang-(1-7) peptide content: 219 ± 54 fmol/mg protein
NRK-52E cells [5]; 100 uM MGA 48 h, RIA, n=3
  Intracellular Ang I peptide levels vs control: not different
  Intracellular Ang II peptide levels vs control: not different
NRK-52E cells [5]; MGA exposure 48 hours
  Reduction of intracellular levels of Ang-(1-7): approximately 50%
NRK-52E cells [6]
  Fold increase of 3H-leucine incorporation, MGA alone: approximately 2 fold
ERK1/2 in NRK-52E cells [7]
  Fold increase in density of phosphorylated ERK 1, MGA alone: 2.5 fold
  Fold increase in density of phosphorylated ERK 2, MGA alone: 4 fold

## TGF-β
ERK1/2 in NRK-52E cells [8]
  ERK1/2 phosphorylation, TGF-β alone: stimulated
